Reference: ChEMBL document CHEMBL2021883, “Amino acid, dipeptide and pseudodipeptide conjugates of ring-substituted 8-aminoquinolines: synthesis and evaluation of anti-infective, β-haematin inhibition and cytotoxic activities” (Eur J Med Chem, 2012)
In brackets after ≈: the same amount, converted by molar mass. Activity calls are given as the source filed them. Unless noted, the calls are words filed in the database; no cut-off is given here.

Assays:
Candida albicans [1] = assay: Antifungal activity against Candida albicans at 20 ug/ml; assay type: functional, organism-based
Method in brief: (§1)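 Broth dilution antifungal testing followed the NCCLS reference method for yeasts, with 20 as the highest test concentration. MIC was the lowest concentration with no detectable growth. MFC was the lowest concentration killing the organism.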

Escherichia coli [2] = assay: Antimicrobial activity against Escherichia coli ATCC 35218 by CLSI method; assay type: functional, organism-based
Candida albicans [3] = assay: Fungicidal activity against Candida albicans at 20 ug/ml; assay type: functional, organism-based; method in brief: as §1
[4] = system: Mycobacterium intracellulare; assay: Antimicrobial activity against Mycobacterium intracellulare ATCC 23068 by Franzblau method; assay type: functional, organism-based
Vero = assay: Cytotoxicity against african green monkey Vero cells upto 23.8 […] by neutral dye assay; assay type: cell-based, Chlorocebus sabaeus
Method in brief: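 Vero monkey kidney cells were exposed to compound up to a highest concentration of 23.8, with viability read by neutral red uptake.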

Cryptococcus neoformans = assay: Antifungal activity against Cryptococcus neoformans; assay type: functional, organism-based
Method in brief: (§2)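 Yeasts and A. fumigatus were tested by broth microdilution following the NCCLS antifungal standards. The highest test concentration was 20.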

Plasmodium falciparum [5] = assay: Antimalarial activity against chloroquine-resistant Plasmodium falciparum W2 assessed as plasmodial LDH activity; assay type: functional, organism-based
Plasmodium falciparum [6] = assay: Antimalarial activity against chloroquine-sensitive Plasmodium falciparum D6 assessed as plasmodial LDH activity; assay type: functional, organism-based
Staphylococcus aureus [7] = assay: Antimicrobial activity against Staphylococcus aureus ATCC 29213 by CLSI method; assay type: functional, organism-based
Staphylococcus aureus [8] = assay: Antimicrobial activity against methicillin-resistant Staphylococcus aureus ATCC 43300 by CLSI method; assay type: functional, organism-based
Leishmania donovani = assay: Antileishmanial activity against Leishmania donovani promastigote by Alamar Blue assay; assay type: functional, organism-based
Aspergillus fumigatus = assay: Antifungal activity against Aspergillus fumigatus; assay type: functional, organism-based; method in brief: as §2
[9] = Selectivity index, ratio of IC50 for african green monkey Vero cells to IC50 for chloroquine-resistant Plasmodium falciparum W2; assay type: toxicity, cell-based; conditions: Vero cells versus Plasmodium falciparum W2, read-out: Ratio IC50
[10] = Selectivity index, ratio of IC50 for african green monkey Vero cells to IC50 for chloroquine-sensitive Plasmodium falciparum D6; assay type: toxicity, cell-based; conditions: Vero cells versus Plasmodium falciparum D6, read-out: Ratio IC50
[11] = Inhibition of beta-hematin formation; assay type: functional
Pseudomonas aeruginosa = assay: Antimicrobial activity against Pseudomonas aeruginosa ATCC 27853 by CLSI method; assay type: functional, organism-based
Method in brief: (§3)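 Antibacterial testing used CLSI/NCCLS broth dilution for aerobically growing bacteria, with 20 as the highest test concentration.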

Candida albicans [12] = assay: Antifungal activity against Candida albicans; assay type: functional, organism-based; method in brief: as §2
Nakaseomyces glabratus = assay: Antifungal activity against Candida glabrata; assay type: functional, organism-based; method in brief: as §2
Plasmodium berghei = assay: Antimalarial activity against Plasmodium berghei blood-schizont in mouse malaria model assessed as elimination of parasitemia at 100 mg/kg, po for 4 days for 4 days measured after 7 days; assay type: functional, organism-based; design: dose 100 mg/kg
Method in brief: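 P. berghei-infected mice, 6 per group, received compound orally once daily for 4 days at 10, 25, 50 or 100 mg/kg/day. "Active" meant all treated animals were parasitaemia-negative up to D+7. "Curative" meant complete parasite elimination with survival to D+60. Outcomes were recorded as cured/total.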

[13] = system: Mycobacterium intracellulare; assay: Bactericidal activity against Mycobacterium intracellulare ATCC 23068 at 20 ug/ml by Franzblau method; assay type: functional, organism-based
Escherichia coli [14] = assay: Antimicrobial activity against Escherichia coli ATCC 35218 at 20 ug/ml by CLSI method; assay type: functional, organism-based; method in brief: as §3
[15] = system: Mycobacterium intracellulare; assay: Antimicrobial activity against Mycobacterium intracellulare ATCC 23068 at 20 ug/ml by Franzblau method; assay type: functional, organism-based
Escherichia coli [16] = assay: Bactericidal activity against Escherichia coli ATCC 35218 at 20 ug/ml by CLSI method; assay type: functional, organism-based; method in brief: as §3
[17] = Plasmodium falciparum, W2, read-out: IC50
[18] = Plasmodium falciparum, D6, read-out: IC50
[19] = Leishmania donovani, read-out: IC50

SMILES	Activity (Escherichia coli [2])	Activity (Candida albicans [3])	Activity [4]	IC50 (Vero)	IC50 (Cryptococcus neoformans) [µg/mL]	MFC (Cryptococcus neoformans) [µg/mL]	MIC (Cryptococcus neoformans) [µg/mL]	IC50 (Plasmodium falciparum [5]; [17]) [µg/mL]	IC50 (Plasmodium falciparum [6]; [18]) [µg/mL]	Activity (Staphylococcus aureus [7])	Activity (Staphylococcus aureus [8])	IC50 (Leishmania donovani)	IC90 (Leishmania donovani)	Activity (Aspergillus fumigatus)	selectivity ratio [9]	selectivity ratio [10]	IC50 [11] [µM]	Activity (Pseudomonas aeruginosa)	IC90 (Leishmania donovani; Leishmania donovani) [µg/mL]	IC50 (Leishmania donovani; [19]) [µg/mL]	also measured
COc1cc(NC(C)CCCNC(=O)C[C@@H](NC(=O)[C@H](N)CCCCN)C(=O)O)c2ncccc2c1 (stereo not given in full)	inactive	inactive	inactive	Non-toxic	4.5 (≈ 8.95 µM)	10 (≈ 19.9 µM)	10 (≈ 19.9 µM)	3.2 (≈ 6.37 µM)	2.4 (≈ 4.78 µM)	inactive	inactive	Not Active	inactive	inactive	> 7.4	> 9.9	160	inactive	–	–	Activity (Candida albicans [1]): inactive
C[C@@H]1[C@H](O)[C@@H](C)/C=C/C=C/C=C/C=C/C=C/C=C/C=C/[C@H](O[C@@H]2O[C@H](C)[C@@H](O)[C@H](N)[C@@H]2O)C[C@@H]2O[C@](O)(C[C@@H](O)C[C@@H](O)[C@H](O)CC[C@@H](O)C[C@@H](O)CC(=O)O[C@H]1C)C[C@H](O)[C@H]2C(=O)O [AMPHOTERICIN B]	–	–	–	–	–	1.5 (≈ 1.62 µM)	–	–	–	–	–	–	–	–	–	–	–	–	0.35 (≈ 0.379 µM)	–	MIC (Candida albicans [12]): 0.63 µg/mL (≈ 0.682 µM); MFC (Nakaseomyces glabratus): 0.625 µg/mL (≈ 0.676 µM); MIC (Nakaseomyces glabratus): 0.31 µg/mL (≈ 0.335 µM)
COc1cc(NC(C)CCCNC(=O)C[C@@H](NC(=O)[C@H](N)CCCNC(=N)N)C(=O)O)c2nc(C(C)(C)C)ccc2c1 (stereo not given in full)	inactive	–	inactive	Non-toxic	–	–	–	2.6 (≈ 4.43 µM)	1.8 (≈ 3.07 µM)	inactive	inactive	Not Active	inactive	–	> 9.1	> 13.2	127	inactive	–	–	Activity (Plasmodium berghei): Active
COc1cc(NC(C)CCCNC(=O)C[C@@H](NC(=O)[C@H](N)CCCNC(=N)N)C(=O)O)c2ncccc2c1 (stereo not given in full)	inactive	–	inactive	Non-toxic	–	–	–	4.2 (≈ 7.92 µM)	3.2 (≈ 6.03 µM)	inactive	inactive	–	–	–	> 5.6	> 7.4	210	inactive	33 (≈ 62.2 µM)	20.1 (≈ 37.9 µM)	–
COc1cc(NC(C)CCCNC(=O)[C@H](CCCCN)NC(=O)[C@@H](N)CCCCN)c2nc(C(C)(C)C)ccc2c1 (stereo not given in full)	inactive	inactive	inactive	Non-toxic	3.5 (≈ 6.12 µM)	5 (≈ 8.74 µM)	5 (≈ 8.74 µM)	0.4 (≈ 0.7 µM)	0.63 (≈ 1.1 µM)	inactive	inactive	–	–	inactive	> 59.5	> 37.7	73	inactive	39 (≈ 68.2 µM)	19 (≈ 33.2 µM)	Activity (Candida albicans [1]): inactive; Activity (Plasmodium berghei): Active
COc1cc(NC(C)CCCNC(=O)[C@H](CCCN)NC(=O)[C@@H](N)CCCN)c2ncccc2c1 (stereo not given in full)	inactive	inactive	inactive	Non-toxic	5.5 (≈ 11.3 µM)	20 (≈ 41 µM)	10 (≈ 20.5 µM)	–	–	inactive	inactive	–	–	inactive	–	–	> 1000	inactive	20 (≈ 41 µM)	4 (≈ 8.2 µM)	Activity (Candida albicans [1]): inactive; IC50 (Plasmodium falciparum [5]): Not Active; IC50 (Plasmodium falciparum [6]): Not Active; Activity (Plasmodium berghei): Active
COc1cc(NC(C)CCCNC(=O)C[C@H](NC(=O)[C@@H](N)CCCN)C(=O)O)c2nc(C(C)(C)C)ccc2c1 (stereo not given in full)	inactive	–	inactive	Non-toxic	4 (≈ 7.34 µM)	20 (≈ 36.7 µM)	20 (≈ 36.7 µM)	3 (≈ 5.51 µM)	2.7 (≈ 4.96 µM)	inactive	inactive	–	–	inactive	> 7.9	> 8.8	40	inactive	36 (≈ 66.1 µM)	20 (≈ 36.7 µM)	IC50 (Candida albicans [12]): 15 µg/mL (≈ 27.5 µM); MFC (Candida albicans [12]): 20 µg/mL (≈ 36.7 µM); MIC (Candida albicans [12]): 20 µg/mL (≈ 36.7 µM)
COc1cc(NC(C)CCCNC(=O)CC[C@H](NC(=O)[C@@H](N)CCCNC(=N)N)C(=O)O)c2ncccc2c1 (stereo not given in full)	inactive	–	inactive	Non-toxic	–	–	–	1.8 (≈ 3.3 µM)	1.8 (≈ 3.3 µM)	inactive	inactive	Not Active	inactive	–	> 13.2	> 13.2	–	inactive	–	–	–
COc1cc(NC(C)CCCNC(=O)NCCC[C@@H](N)C(=O)O)c2nc(C(C)(C)C)ccc2c1 (stereo not given in full)	inactive	–	inactive	Non-toxic	–	–	–	4.76 (≈ 10.1 µM)	4.2 (≈ 8.87 µM)	inactive	inactive	Not Active	inactive	–	5	> 5.5	250	inactive	–	–	–
COc1cc(NC(C)CCCNC(=O)[C@H](CCCNC(=N)N)NC(=O)[C@@H](N)CCCNC(=N)N)c2nc(C(C)(C)C)ccc2c1 (stereo not given in full)	inactive	inactive	inactive	Non-toxic	2.5 (≈ 3.98 µM)	5 (≈ 7.96 µM)	5 (≈ 7.96 µM)	0.82 (≈ 1.31 µM)	0.97 (≈ 1.54 µM)	–	–	–	–	inactive	> 29	> 24.5	53	inactive	31 (≈ 49.4 µM)	9 (≈ 14.3 µM)	Activity [13]: inactive; IC50 (Candida albicans [12]): 15 µg/mL (≈ 23.9 µM); MIC (Candida albicans [12]): 20 µg/mL (≈ 31.9 µM); Activity (Escherichia coli [14]): inactive; Activity [15]: inactive; Activity (Escherichia coli [16]): inactive; Activity (Plasmodium berghei): Active; IC50 (Staphylococcus aureus [8]): 7 µg/mL (≈ 11.1 µM); MBC (Staphylococcus aureus [8]): 20 µg/mL (≈ 31.9 µM); MIC (Staphylococcus aureus [8]): 10 µg/mL (≈ 15.9 µM)
COc1cc(NC(C)CCCNC(=O)[C@H](CCCNC(=N)N)NC(=O)[C@@H](N)CCCNC(=N)N)c2ncccc2c1 (stereo not given in full)	inactive	inactive	inactive	Non-toxic	4.5 (≈ 7.87 µM)	10 (≈ 17.5 µM)	10 (≈ 17.5 µM)	4.76 (≈ 8.33 µM)	–	inactive	inactive	Not Active	inactive	inactive	> 5	–	81	inactive	–	–	Activity (Candida albicans [1]): inactive; IC50 (Plasmodium falciparum [6]): Not Active
COc1cc(NC(C)CCCNC(=O)[C@@H](CCCNC(=N)N)NC(=O)[C@H](N)CCCNC(=N)N)c2ncccc2c1 (stereo not given in full)	inactive	inactive	inactive	Non-toxic	7 (≈ 12.2 µM)	10 (≈ 17.5 µM)	10 (≈ 17.5 µM)	1.7 (≈ 2.97 µM)	1.3 (≈ 2.27 µM)	inactive	inactive	–	–	inactive	> 14	> 18.3	32	inactive	36 (≈ 63 µM)	17 (≈ 29.7 µM)	Activity (Candida albicans [1]): inactive
COc1cc(NC(C)CCCNC(=O)C[C@H](NC(=O)[C@@H](N)CCCNC(=N)N)C(=O)O)c2ncccc2c1 (stereo not given in full)	inactive	–	inactive	Non-toxic	–	–	–	2.9 (≈ 5.47 µM)	3 (≈ 5.65 µM)	inactive	inactive	Not Active	inactive	–	> 8.2	> 7.9	120	inactive	–	–	–
